Tests used:
[1] = biological target: T1, Gamma-aminobutyric acid receptor subunit alpha-5 (Homo sapiens, UniProt P31644); test: Effective concentration against Gamma-aminobutyric acid A receptor, alpha 5; set-up: species or system Xenopus laevis
T1 sequence (P31644 whole entry): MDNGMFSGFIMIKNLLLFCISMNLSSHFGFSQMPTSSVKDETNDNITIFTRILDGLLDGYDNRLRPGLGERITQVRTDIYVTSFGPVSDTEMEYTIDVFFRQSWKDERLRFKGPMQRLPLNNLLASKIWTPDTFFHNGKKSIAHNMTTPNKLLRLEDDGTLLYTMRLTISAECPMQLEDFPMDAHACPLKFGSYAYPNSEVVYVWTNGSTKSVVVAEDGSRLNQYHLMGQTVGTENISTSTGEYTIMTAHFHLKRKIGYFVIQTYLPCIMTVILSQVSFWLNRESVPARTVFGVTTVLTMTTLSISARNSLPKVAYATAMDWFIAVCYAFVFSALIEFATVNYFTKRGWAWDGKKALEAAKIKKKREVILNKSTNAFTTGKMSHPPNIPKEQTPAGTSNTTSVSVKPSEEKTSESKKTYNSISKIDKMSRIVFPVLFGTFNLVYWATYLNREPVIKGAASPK
Method in brief: (§1)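 Xenopus laevis oocytes were injected with human cRNA for the α, β and γ subunits needed to express each receptor subtype (α1, α2, α3 or α5). Electrophysiological recording was used to read potentiation, and the effective concentration and maximal percent potentiation were derived from it.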

[2] = biological target: GABA-A receptor; anion channel; test: Binding affinity was determined by displacement of [3H]flumazenil from rat cortex homogenates; format: functional
Method in brief: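 Displacement of [3H]flumazenil from rat cortex homogenates. Values are averages (±SD); some analogues were run once as a single set of triplicates. NA means an IC50 was not achieved at the highest dose tested.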

[3] = biological target: T2, Gamma-aminobutyric acid receptor subunit alpha-1 (Homo sapiens, UniProt P14867); test: Effective concentration against gamma-aminobutyric acid (GABA) A receptor, alpha 1; set-up: species or system Xenopus laevis; method in brief: as §1
T2 sequence (P14867 whole entry): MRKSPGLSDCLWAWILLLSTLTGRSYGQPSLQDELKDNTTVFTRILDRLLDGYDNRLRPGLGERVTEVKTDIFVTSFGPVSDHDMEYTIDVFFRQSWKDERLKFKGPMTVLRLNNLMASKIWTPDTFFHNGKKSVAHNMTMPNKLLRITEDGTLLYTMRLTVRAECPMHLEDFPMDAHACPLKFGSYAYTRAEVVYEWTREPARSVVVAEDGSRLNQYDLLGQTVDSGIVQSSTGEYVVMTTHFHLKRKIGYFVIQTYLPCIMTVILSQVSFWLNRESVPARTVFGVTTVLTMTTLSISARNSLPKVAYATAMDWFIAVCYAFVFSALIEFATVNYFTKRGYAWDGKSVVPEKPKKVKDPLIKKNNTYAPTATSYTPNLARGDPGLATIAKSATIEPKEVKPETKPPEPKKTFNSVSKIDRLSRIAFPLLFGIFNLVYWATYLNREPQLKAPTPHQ

[4] = biological target: T3, Gamma-aminobutyric acid receptor subunit alpha-2 (Homo sapiens, UniProt P47869); test: Effective concentration against gamma-aminobutyric acid (GABA) A receptor, alpha 2; set-up: species or system Xenopus laevis; method in brief: as §1
T3 sequence (P47869 whole entry): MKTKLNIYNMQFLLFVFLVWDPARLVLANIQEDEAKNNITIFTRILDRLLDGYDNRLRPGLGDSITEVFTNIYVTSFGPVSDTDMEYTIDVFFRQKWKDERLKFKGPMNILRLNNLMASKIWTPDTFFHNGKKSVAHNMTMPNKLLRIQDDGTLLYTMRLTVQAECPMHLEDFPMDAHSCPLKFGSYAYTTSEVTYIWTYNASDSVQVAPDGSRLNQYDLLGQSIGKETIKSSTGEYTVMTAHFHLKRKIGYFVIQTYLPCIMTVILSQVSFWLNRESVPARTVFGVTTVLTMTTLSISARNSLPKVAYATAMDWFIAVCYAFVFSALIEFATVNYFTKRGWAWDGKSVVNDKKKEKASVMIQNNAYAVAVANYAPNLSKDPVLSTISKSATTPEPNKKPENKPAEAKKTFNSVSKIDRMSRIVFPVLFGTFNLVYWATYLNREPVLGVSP

[5] = biological target: T4, Gamma-aminobutyric acid receptor subunit alpha-3 (Homo sapiens, UniProt P34903); test: Effective concentration against gamma-aminobutyric acid (GABA) A receptor, alpha 3; set-up: species or system Xenopus laevis; method in brief: as §1
T4 sequence (P34903 whole entry): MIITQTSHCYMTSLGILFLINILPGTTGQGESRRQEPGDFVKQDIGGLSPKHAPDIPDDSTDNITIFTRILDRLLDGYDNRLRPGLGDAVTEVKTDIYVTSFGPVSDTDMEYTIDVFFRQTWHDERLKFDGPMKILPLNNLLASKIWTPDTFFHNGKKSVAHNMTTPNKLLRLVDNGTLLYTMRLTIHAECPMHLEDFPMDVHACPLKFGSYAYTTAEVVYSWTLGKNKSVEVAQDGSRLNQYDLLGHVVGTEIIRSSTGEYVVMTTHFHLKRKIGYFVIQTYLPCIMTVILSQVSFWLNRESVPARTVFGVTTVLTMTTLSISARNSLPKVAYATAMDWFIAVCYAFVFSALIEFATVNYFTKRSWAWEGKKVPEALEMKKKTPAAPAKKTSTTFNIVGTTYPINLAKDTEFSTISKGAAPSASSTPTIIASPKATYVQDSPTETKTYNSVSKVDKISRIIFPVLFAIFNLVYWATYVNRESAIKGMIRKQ

[6] = biological target: T5, Gamma-aminobutyric acid receptor subunit alpha-1 (Homo sapiens) (UniProt P14867); test: Maximum percent potentiation against gamma-aminobutyric acid (GABA) A receptor, alpha 1; details: Xenopus laevis; method in brief: as §1
T5 sequence (whole entry): T2 sequence (P14867 whole entry)

[7] = biological target: T6, Gamma-aminobutyric acid receptor subunit alpha-5 (Homo sapiens) (UniProt P31644); test: Maximum percent potentiation against gamma-aminobutyric acid (GABA) A receptor, alpha 5; details: Xenopus laevis; method in brief: as §1
T6 sequence (whole entry): T1 sequence (P31644 whole entry)

[8] = biological target: T7, Gamma-aminobutyric acid receptor subunit alpha-3 (Homo sapiens) (UniProt P34903); test: Maximum percent potentiation against gamma-aminobutyric acid (GABA) A receptor, alpha 3; details: Xenopus laevis; method in brief: as §1
T7 sequence (whole entry): T4 sequence (P34903 whole entry)

[9] = biological target: T8, Gamma-aminobutyric acid receptor subunit alpha-2 (Homo sapiens) (UniProt P47869); test: Maximum percent potentiation against gamma-aminobutyric acid (GABA) A receptor, alpha 2; details: Xenopus laevis; method in brief: as §1
T8 sequence (whole entry): T3 sequence (P47869 whole entry)

O=c1[nH]c2c(c3nc(-c4ccccc4F)cn13)CN(CC1CCCCC1)CC2
EC50 [1]: 0.231 µM
Ki [2]: 0.0009 µM
EC50 [3]: 0.127 µM
EC50 [4]: 0.202 µM
EC50 [5]: 0.213 µM

C=CCN1CCc2nc(O)n3cc(-c4ccccc4F)nc3c2C1
Activity [6]: 5%
Activity [7]: 0%
Activity [8]: 20%
Activity [9]: 18%

CN1CCc2nc(O)n3cc(-c4ccccc4F)nc3c2C1
Activity [6]: 0%
Activity [9]: 0%

COc1ccc(-c2cn3c(O)nc4c(c3n2)CN(C)CC4)c(F)c1
Ki [2]: 0.045 µM

CC(c1cccc(F)c1)N1CCc2nc(O)n3cc(-c4ccccc4F)nc3c2C1 (stereo unspecified)
Ki [2]: 0.0083 µM

C[C@@H](c1ccccc1)N1CCc2nc(O)n3cc(-c4ccccc4F)nc3c2C1
Ki [2]: 0.0065 µM

COc1ccc(-c2cn3c(=O)[nH]c4c(c3n2)CN(Cc2ccccc2)CC4)cc1
Ki [2]: 0.0026 µM
EC50 [3]: 0.028 µM
EC50 [4]: 0.143 µM

O=C(OCc1ccccc1)N1CCc2nc(O)n3cc(-c4ccccc4F)nc3c2C1
Activity [6]: 5%
Activity [7]: 3%
Activity [8]: 0%
Activity [9]: 8%

Oc1nc2c(c3nc(-c4ccccc4)cn13)CN(Cc1ccccc1)CC2
Activity [6]: 67%
Activity [9]: 179%

Oc1nc2c(c3nc(-c4ccccc4F)cn13)CN(CCCc1ccccc1)CC2
Ki [2]: 0.147 µM

O=C(c1ccccn1)N1CCc2nc(O)n3cc(-c4ccccc4F)nc3c2C1
Ki [2]: 0.073 µM

O=C(c1ccccc1)N1CCc2nc(O)n3cc(-c4ccccc4)nc3c2C1
Ki [2]: 0.301 µM

CC(c1ccc(F)cc1)N1CCc2nc(O)n3cc(-c4ccccc4F)nc3c2C1 (stereo unspecified)
Ki [2]: 0.0149 µM

Oc1nc2c(c3nc(-c4cc(F)cc(F)c4)cn13)CN(Cc1ccccc1)CC2
Ki [2]: 0.072 µM

CC(=O)N1CCc2nc(O)n3cc(-c4ccccc4F)nc3c2C1
Ki [2]: 0.041 µM
Activity [6]: 0%
Activity [7]: 0%
Activity [8]: 11%
Activity [9]: 0%
EC50 [5]: 0.071 µM

COc1ccccc1-c1cn2c(O)nc3c(c2n1)CN(Cc1ccccc1)CC3
Ki [2]: 0.797 µM

C=CCN1CCc2[nH]c(=O)n3cc(-c4ccccc4F)nc3c2C1
Ki [2]: 0.026 µM
EC50 [3]: 0.17 µM
EC50 [4]: 0.284 µM
EC50 [5]: 0.344 µM

O=C(OCc1ccccc1)N1CCc2[nH]c(=O)n3cc(-c4ccccc4F)nc3c2C1
EC50 [1]: 1 µM
Ki [2]: 0.039 µM
EC50 [3]: < 0.1 µM
EC50 [4]: < 0.1 µM

Oc1nc2c(c3nc(-c4cccc(Cl)c4)cn13)CN(Cc1ccccc1)CC2
Ki [2]: 0.071 µM

O=c1[nH]c2c(c3nc(-c4ccccc4)cn13)CN(Cc1ccccc1)CC2
EC50 [3]: 0.017 µM
EC50 [4]: 0.184 µM

Oc1nc2c(c3nc(-c4ccccc4F)cn13)CN(CC1CCCCC1)CC2
Activity [6]: 114%
Activity [7]: 101%
Activity [8]: 115%
Activity [9]: 71%

O=c1[nH]c2c(c3nc(-c4ccccc4F)cn13)CN(Cc1cccnc1)CC2
Ki [2]: 0.0014 µM
EC50 [3]: 0.056 µM
EC50 [4]: 0.101 µM
EC50 [5]: 0.023 µM

CCN1CCc2nc(O)n3cc(-c4ccccc4F)nc3c2C1
Ki [2]: 0.056 µM
Activity [6]: 0%
Activity [7]: 0%
Activity [8]: 14%
Activity [9]: 0%
EC50 [5]: 0.935 µM

O=C(c1ccccc1)N1CCc2nc(O)n3cc(-c4ccccc4F)nc3c2C1
Ki [2]: 0.083 µM

Source: ChEMBL document CHEMBL1135642, “Synthesis and biological evaluation of 7,8,9,10-tetrahydroimidazo[1,2-c]pyrido[3,4-e]pyrimdin-5(6H)-ones as functionally selective ligands of the benzodiazepine receptor site on the GABA(A) receptor” (J Med Chem, 2002)
